SKN-1 block: inhibitors of C. elegans SKN-1 | C. elegans VP596 Pgst-4::GFP/RFP ratio, acrylamide-induced, 24 h | inhibition, % at 21.8 µM | hit rate 0.49% among 360,000 | AID 624304;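 active = interference check ratio from 0.5 to 1.5 plus GFP to RFP signal ratio inhibition reaching or exceeding a fixed threshold, cut at about 30% in these data, passing the limit was not always enough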
TbMetRS inhib: Trypanosoma brucei MetRS inhibition; inhibition, % at 11.9 µM; AID 624268; hit rate 0.4% among 360,000; purified T. brucei MetRS, ATP depletion, Kinase-Glo luminescence;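 active = inhibition above a per-plate cutoff of the control wells' mean inhibition plus 3 SD, cut at about 5.5% in these data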;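 also: 0% = DMSO wells median and 100% = median of wells with control inhibitor compound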
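Dosing: 11.9 µM compound single dose, 0.9% DMSO; Assay system: purified T. brucei MetRS enzyme; Measured by: Kinase-Glo luciferase luminescence reporting remaining unconsumed ATP; Schedule: 15 min plus 2 h at 25 °C.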
MT1-MMP act inh: MT1-MMP (human) activation inhibition. HT1080 RFP-PRO-GFP cells, GFP/RFP ratio fluorescence, overnight; percent of plate control window, DMSO zero. AID 651647. hit rate 0.061% among 360,000. GFP/RFP ratio change, % at 20 µM;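 active = GFP/RFP ratio change of at least 30% with cell ATP level not reduced by more than half and red fluorescence within 50% of control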
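Assay system: HT1080 RFP-PRO-GFP cells. Benchmarks: DMSO vehicle wells and RFP-L50D-GFP reporter cell wells. Times: overnight cell settling, then overnight compound exposure, 37 °C, 5% CO2. Compound: 20 µM single dose, 1% DMSO. Read-out basis: GFP/RFP fluorescence ratio.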
NPR1 activator: GC-A (human) enzyme activation; P16066; HEK293 GC-A cells, cGMP TR-FRET, EC30 ANP; 0% at EC30 ANP, 100% saturating ANP; activation, % at 10 µM; hit rate 0.14% among 370,000; AID 1671463; in the data active = activation above about 40%
Target sequence (P16066 whole entry, looked up): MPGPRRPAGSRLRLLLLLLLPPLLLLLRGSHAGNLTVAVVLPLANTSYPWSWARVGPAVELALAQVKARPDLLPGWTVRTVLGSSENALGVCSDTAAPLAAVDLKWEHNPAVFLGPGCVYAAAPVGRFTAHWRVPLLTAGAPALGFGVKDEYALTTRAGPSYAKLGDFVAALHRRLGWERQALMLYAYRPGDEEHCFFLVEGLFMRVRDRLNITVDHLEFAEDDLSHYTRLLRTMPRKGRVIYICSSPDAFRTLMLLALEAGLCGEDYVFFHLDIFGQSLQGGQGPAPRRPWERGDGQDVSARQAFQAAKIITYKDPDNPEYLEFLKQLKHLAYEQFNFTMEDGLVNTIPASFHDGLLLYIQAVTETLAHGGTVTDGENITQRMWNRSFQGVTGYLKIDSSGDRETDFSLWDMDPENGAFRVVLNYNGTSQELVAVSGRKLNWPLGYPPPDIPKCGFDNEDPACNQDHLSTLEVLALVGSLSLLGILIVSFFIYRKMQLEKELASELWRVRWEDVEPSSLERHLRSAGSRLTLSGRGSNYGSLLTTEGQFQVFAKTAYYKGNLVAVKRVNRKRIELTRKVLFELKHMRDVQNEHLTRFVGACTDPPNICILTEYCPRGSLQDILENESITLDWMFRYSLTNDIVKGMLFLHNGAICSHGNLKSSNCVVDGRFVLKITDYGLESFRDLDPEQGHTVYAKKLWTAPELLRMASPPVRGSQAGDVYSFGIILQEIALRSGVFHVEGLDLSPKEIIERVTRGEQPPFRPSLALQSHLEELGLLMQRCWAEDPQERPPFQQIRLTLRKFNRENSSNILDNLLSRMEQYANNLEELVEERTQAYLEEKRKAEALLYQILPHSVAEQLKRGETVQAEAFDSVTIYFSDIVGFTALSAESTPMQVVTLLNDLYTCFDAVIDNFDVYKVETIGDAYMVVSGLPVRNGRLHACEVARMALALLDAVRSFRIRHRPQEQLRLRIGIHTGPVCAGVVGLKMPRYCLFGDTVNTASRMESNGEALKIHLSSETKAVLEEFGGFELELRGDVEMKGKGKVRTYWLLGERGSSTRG
GC-B act: GC-B (human) receptor activation. hit rate 0.11% among 370,000. P20594. AID 1920062. activation, % at 10 µM. HEK293-GC-B cells, CNP EC30, cGMP TR-FRET; 0% at EC30 CNP, 100% saturating CNP;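 active = activation at 10 µM reaching about 35% in either raw or pattern-adjusted values, limit read from the data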
Bfl-1 A1 inh: inhibitors of the anti-apoptotic protein A1, read as caspase activation; MEF A1-2A-BIM cells, Caspase-Glo 3/7 luminescence, 3 h; percent of clofoctol response, vehicle zero; caspase activation, % (no concentration beside the values); hit rate 0.066% among 330,000;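 active = over half of replicate activation scores above 10%, or exactly half above 10 with the replicate mean above 10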
Tb MetRS conf: confirmation of Trypanosoma brucei MetRS inhibitors | hit rate 93% among 1,400 | T. brucei MetRS enzyme, luminescence (ATP depletion) | inhibition, % at 11.9 µM | shares compounds with TbMetRS inhib | AID 624412; in the data active = inhibition above about 7%
Jurkat tox: Jurkat T cell cytotoxicity for MetRS hits; shares compounds with TbMetRS inhib; Jurkat cells viability, ATP luminescence; inhibition, % at 8.3 µM; hit rate 12% among 1,400; in the data active = inhibition above about 15%;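 also: 0% = vehicle and 100% = reference inhibitor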
TbMetRS FP orth: orthogonal test for Trypanosoma brucei MetRS inhibitors; shares compounds with TbMetRS inhib; purified T. brucei MetRS, fluorescence polarization; inhibition, % at 11.9 µM; hit rate 44% among 1,400; AID 651607; in the data active = inhibition above about 17%;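 also: 0% = vehicle wells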
Active calls of the source: *; · = no result given. Only some compounds are listed: those with a hit (about 1.1% of all), similar ones and a draw of the others.

SMILES	SKN-1 block	TbMetRS inhib	MT1-MMP act inh	NPR1 activator	GC-B act	Bfl-1 A1 inh	Tb MetRS conf	Jurkat tox	TbMetRS FP orth
CC(C)(C)c1ccc(-c2nnc(SCC(=O)Nc3ccc(Oc4ccccc4)cc3)n2Cc2ccco2)cc1	·	·	·	3.8	8.4	·	·	·	·
Cc1cccc(NS(=O)(=O)c2ccc3[nH]c(=O)oc3c2)c1C	5.3	-0.2	-8.3	1.8	1.5	0.5	·	·	·
COC(=O)[C@]1(C#N)CC(=O)N(Cc2ccc(Cl)cc2)[C@@H]1c1ccccc1	·	·	·	-10.8	-5.5	·	·	·	·
NC(=O)C1CCN(CC(=O)c2c[nH]c3ccc(F)cc23)CC1	-2.7	4.5	-4.6	1.3	2.8	0.2	·	·	·
COc1ccc2[nH]cc(C(C)c3c[nH]c4ccccc34)c2c1 (stereo not drawn)	·	·	·	-0.6	-5.9	·	·	·	·
COc1cccc(C(c2c(C)[nH]n(-c3ccccc3)c2=O)c2c(C)[nH]n(-c3ccccc3)c2=O)c1OC	2.6	7.7*	10.4	6.8	4.6	0.4	1.8	19.4*	-0.2
O=C(CSc1nnc(-c2cnccn2)n1-c1ccccc1)Nc1ccc2c(c1)OCCO2	·	·	·	-2.4	1.2	·	·	·	·
O=C(c1cc(COc2ccc(F)cc2Cl)on1)N1C[C@H]2CC[C@H]1C2	14.5	-0.8	7.4	11.5	-0.8	-1.2	·	·	·
O=C(CN1CCN(CCC(=O)Nc2ccccc2F)CC1)Nc1ccc(Cl)cc1	-16.1	6.4*	7.9	1.5	-0.2	0.8	-0.6	9.0	2.5
O=C(NC(c1ccc(-c2ccccc2)cc1)c1cnccn1)C1CCN(Cc2ccc(Oc3ccccc3)cc2)CC1 (stereo not drawn)	-1.2	0.3	3.7	-4.7	-1.5	·	·	·	·
CC(=O)c1cc(-c2ccc(-c3ccccc3)c(F)c2)c(=O)n2c1CCC2	·	·	·	7.2	-2.9	·	·	·	·
Cc1nc(Nc2ccccc2)[nH]c(=O)c1CCC(C)C	-6.9	7.5*	13.8	2.7	3.6	0.1	52.0*	9.4	24.0*
O=C(NC1CCCCN(Cc2ccc(OC(F)(F)F)cc2)C1=O)c1cccc(F)c1 (stereo not drawn)	·	·	·	2.9	-5.2	·	·	·	·
N#Cc1ccc(-c2csc(-c3ccno3)n2)cc1	18.1	-0.3	1.4	-3.6	-5.8	1.1	·	·	·
COc1ccccc1-c1cc(NC(C)=O)c2ncc(-c3ccc(S(C)(=O)=O)cc3)n2c1	16.1	-0.3	-5.6	6.2	8.8	·	·	·	·
OC(c1cc(F)cc(Cl)c1)c1ncc(-c2cccc(C(F)(F)F)c2)[nH]1 (stereo not drawn)	13.2	15.9*	7.0	0.8	-7.1	·	45.1*	4.4	30.7*
Cc1ccc(C2=NS(=O)(=O)N(C)C(C(=O)NCc3ccc(F)cc3)=C2)cc1	-3.0	9.8*	0.7	-6.9	-4.3	0.5	17.1*	-3.0	11.7
CCCN1CN(Cc2ccco2)c2nc3ccccc3n2C1	-21.1	20.0*	4.1	-8.2	-5.8	0.4	17.5*	8.8	10.8
O=C(NCc1nc2ccccc2[nH]1)C1=C[C@@H](c2ccc(Br)cc2)C[C@@H](OCCCCO)O1	-9.8	84.8*	4.8	0.0	-1.4	0.2	104.5*	1.1	105.7*
Cn1cnc2cc(NCc3ccc(Cl)cc3)ccc21	14.2	7.2*	7.5	0.5	-6.4	-1.8	16.3*	1.2	1.5
Oc1ccc(/C=N/Nc2ccnc3cc(Cl)ccc23)cc1O	4.4	5.6*	7.8	-7.0	-13.9	0.4	12.8*	76.9*	26.0*
CCN1C(=O)c2cccc3c(NC(=O)c4ccc(S(=O)(=O)N5CCOCC5)cc4)ccc1c23	7.8	-1.0	-0.7	7.5	12.3	0.4	·	·	·
CC(C)(CO)NC(=O)CCCOc1ccc(Cl)cc1Cl	-1.9	10.9*	2.6	17.9	0.2	0.4	13.2*	4.2	6.8
